Compound activity deposited in PubChem by several laboratories.
Runt-CBFb FRET – inhibitors of RUNX1 Runt–CBFb binding, primary screen, biochemical, FRET, Cerulean-Runt, Venus-CBFb, uHTS. Cerulean-Runt/Venus-CBFb FRET ratio 530/480, 1 h. AID 1496, 2009. inhibition, % at 20 µM. 220,000 compounds, 0.46% hits;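 active = inhibition over about 50% at 20 µM in the single-dose screen, limit read from the data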;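 also: 0% = DMSO wells and 100% = excess unlabeled CBFb competitor control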
Target sequence (Q01196 whole entry, looked up): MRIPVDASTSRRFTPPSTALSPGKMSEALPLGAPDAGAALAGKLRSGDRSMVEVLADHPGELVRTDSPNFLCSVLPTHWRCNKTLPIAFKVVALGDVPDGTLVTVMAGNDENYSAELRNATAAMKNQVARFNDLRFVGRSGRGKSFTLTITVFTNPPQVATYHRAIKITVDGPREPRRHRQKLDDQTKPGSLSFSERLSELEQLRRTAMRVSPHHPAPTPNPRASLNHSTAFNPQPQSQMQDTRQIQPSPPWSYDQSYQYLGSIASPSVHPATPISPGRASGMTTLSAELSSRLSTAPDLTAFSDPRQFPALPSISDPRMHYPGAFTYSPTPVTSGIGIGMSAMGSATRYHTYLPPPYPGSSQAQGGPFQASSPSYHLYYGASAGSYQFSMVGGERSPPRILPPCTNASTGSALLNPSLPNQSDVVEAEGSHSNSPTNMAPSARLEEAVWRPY
Target sequence (Q13951 whole entry, looked up): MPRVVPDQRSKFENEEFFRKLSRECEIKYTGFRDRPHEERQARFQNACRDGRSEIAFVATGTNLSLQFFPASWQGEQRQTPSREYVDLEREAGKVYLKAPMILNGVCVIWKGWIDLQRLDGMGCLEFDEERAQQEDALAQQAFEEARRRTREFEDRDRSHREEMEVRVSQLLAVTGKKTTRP
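Measured by: fluorescence energy transfer, 422 nm excitation, 530/480 nm emission; test system: Cerulean-tagged RUNX1 Runt domain (FRET donor) fusion protein; buffer or medium: Tris pH 7.5 buffer with BSA; compound: one dose, 20 µM compound, 1% DMSO; times: two 1 h room-temperature incubations shielded from light; benchmarks: unlabeled CBFb 5 µM, positive control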
RanGTP-Imp inh – inhibitors of RanGTP-importin-beta interaction, primary screen, biochemical, FRET, CFP-Ran, YFP-importin-beta, homogeneous; cell-free CFP-Ran/YFP-importin-beta FRET ratio; inhibition, % (concentration not given with the values); 300,000 compounds, 1.1% hits; AID 2216, 2009;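 active = more than half of the replicate wells show a fall in the fluorescence ratio signal beyond about 16%, limit read from the data, passing the limit was not always enough; inconclusive = exactly half of the replicate wells pass the set limit; inactive = fewer than half of replicates pass the limit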;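 also: 0% = DMSO wells and 100% = Ran loaded with GDP instead of GTP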
Platelet DG rel – inhibitors of platelet dense granule secretion, primary screen, cell-based, MLPCN, human platelets | human platelet-rich plasma, SFLLRN dense granule ATP release, luminescence | inhibition, %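 (compounds screened at 7.5 µM in platelet-rich plasma)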 | 300,000 compounds, 0.22% hits;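 active = mean replicate score, as percent of positive control, at or above 50; inconclusive = mean below 50 but at least one replicate at or above 50; inactive = mean and every replicate below 50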
Runt-SMMHC FRET – inhibitors of RUNX1 Runt–CBFb-SMMHC binding, primary screen, biochemical, FRET, Cerulean-Runt, Venus-CBFb-SMMHC, uHTS; inhibition, % at 20 µM; 220,000 compounds, 0.74% hits; Cerulean-Runt/Venus-CBFb-SMMHC FRET ratio 530/480, 1 h; Runt-related transcription factor 1 (Homo sapiens) + Core-binding factor subunit beta …;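 active = mean inhibition across duplicate retests at 20 µM reaching about 50%, limit read from the data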;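 also: 0% = DMSO wells and 100% = wells with excess untagged CBFb-SMMHC; inhibitors lower the FRET ratio by blocking Runt binding to CBFb-SMMHC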
Rce1 inhib – yeast Rce1p protease inhibitors, primary screen, biochemical, fluorescence, cell-free homogeneous. CAAX prenyl protease 2 (Saccharomyces cerevisiae (strain ATCC 204508 / S288c)), Q03530. yeast membranes, quenched prenylated peptide cleavage fluorescence. calls only. 290,000 compounds, 0.27% hits. AID 2563, 2010;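 active = fall in fluorescence gain of 50% or more versus controls, with final raw signal at or below 3038400; inconclusive = same 50% fall but final raw signal above 3038400; inactive = fall in fluorescence gain under 50%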;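 also: plate controls were neutral control wells for no effect and wells lacking membranes for full effect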
An asterisk follows results filed as active; i = inactive; ? = inconclusive; . = not tested or not shown; + = active, no number. In the library only some 1.8% were active in any assay of this set; here they are far more common.

SMILES	Runt-CBFb FRET	RanGTP-Imp inh	Platelet DG rel	Runt-SMMHC FRET	Rce1 inhib
CCc1ccc(Nc2nc(N)nc(CSc3nc4ccccc4s3)n2)cc1	-4	3	2	-3	i
COc1ccc(N2C(=O)C3C4C=CC(CC4)C3C2=O)c([N+](=O)[O-])c1 (stereo not given)	0	-1	11	1	i
Cn1c(SCC(=O)NCC2CCCO2)ncc(C(=O)Nc2ccc(Cl)cc2)c1=O (stereo not given)	.	6	10	.	i
CCCOc1c(Br)cc(C(=O)OCC(=O)NC2CC2)cc1OC	.	0	9	.	i
CCO/N=C(\N)c1[nH]ncc1Br	0	0	4	-3	i
CSCC(C)N1CCC(Oc2cccc(C(=O)NCc3ccccn3)c2)CC1 (stereo not given)	.	30*	-4	.	i
Cn1c(=O)c2c(SCc3c(F)cccc3Cl)nc(CC(C)(C)C)nc2n(C)c1=O	-2	0	10	2	i
CCOC(=O)c1[nH]c2ccc(OC)cc2c1NC(=O)C(C)N1CCC2(CC1)OCCO2 (stereo not given)	-1	.	.	-8	.
CCOC(=O)C1=C(CSc2nc3c(cc2C#N)CN(C)CC3)OC(N)=C(C#N)C1c1ccccc1 (stereo not given)	45	32*	0	104*	i
Cn1c2ccccc2c(=O)c2cc(C#Cc3ccccn3)ccc21	.	147*	7	.	i
O=c1oc2ccc3ccccc3c2c2c1SC(C(F)(F)F)C2 (stereo not given)	22	10	.	54*	i
O=C(CSc1cccc2cccnc12)Nc1cc(C(=O)O)cc(C(=O)O)c1	.	6	1	.	i
O=C(O)Cc1ccc(NC(=O)c2ccc(NC(=O)C3CC3)cc2)cc1	.	2	-8	.	i
Fc1ccc(-c2nnc(NC3=NCCCCC3)o2)cc1	0	3	64*	3	i
COc1ccc(N(CC(=O)Nc2cccc(N(C)S(C)(=O)=O)c2)S(=O)(=O)c2ccccc2)cc1Cl	1	6	8	-11	i
COc1cc([N+](=O)[O-])c2ncsc2c1	7	-1	-13	-4	i
CC(C)N1CCc2c(sc(NC(=O)c3ccc(S(=O)(=O)N4CCOCC4)cc3)c2C(N)=O)C1	-5	49*	7	2	i
CC(=O)Nc1cccc(NC(=O)CSc2ccc(-c3ccco3)nn2)c1	.	0	-6	.	i
O=C(Nc1ccc(N2CCOCC2)cc1)c1cc(-c2ccncc2)nc2ccccc12	-2	1	19	-1	i
CCOc1ccccc1C(=O)NC(C)CCc1ccccc1 (stereo not given)	.	1	-14	.	i
CCO[C@H]1OC(C(=O)Nc2ccccc2)=C[C@@H](c2csc3ccccc23)[C@@H]1CCCO	-1	8	-5	0	+
CN1C(=O)c2cccc3c(S(=O)(=O)N(C)C)ccc1c23	.	19*	1	.	i
CCNC(=O)[C@H]1O[C@@H](n2cnc3c(N)nc(NCCc4ccc(CCC(=O)O)cc4)nc32)[C@H](O)[C@@H]1O	1	6	109*	-5	i
COC(CNC(=O)c1ccc(Cn2c(=S)[nH]c3cc4c(cc3c2=O)OCO4)cc1)OC	27	125*	-2	32	i
O=C(C(Cc1ccccc1)N1C(=O)c2ccccc2C1=O)N1c2ccccc2CCc2ccccc21 (stereo not given)	0	-1	4	-3	+
SMILES	Runt-CBFb FRET	RanGTP-Imp inh	Platelet DG rel	Runt-SMMHC FRET	Rce1 inhib
Cc1cc(=O)oc2c(CN(C)Cc3ccccc3)c(O)ccc12	36	6	12	82*	?
OCCN(CCO)c1ccc(C(c2ccccc2Cl)c2ccc(N(CCO)CCO)cc2Cl)c(Cl)c1	-3	6	2	-4	i
CCCCCCOC(=O)C(C#N)c1nc2ccccc2nc1N1CCCCC1 (stereo not given)	-8	31*	4	-31	i
CC(C)(C)c1ccc(CSc2nc(N)cc(=O)[nH]2)cc1	.	1	-2	.	i
CCOC(=O)N1CCC(=NNc2nc3ccccc3s2)CC1	0	4	0	1	.
CN1CCSc2ccc(C(=O)NCc3ccccc3F)cc21	.	-2	73*	.	i
Cc1cccc(-c2nc3cc(NC(=O)C4CCCO4)ccc3o2)c1 (stereo not given)	-4	7	59*	-2	i
O=C(Nc1ccc(-c2nc3ccccc3[nH]2)cc1)C1CCCO1 (stereo not given)	1	-3	87*	-3	i
CCOC(=O)CSc1snnc1-c1ccccc1	-3	3	-5	-1	i
O=C(NNC1=C(C(=O)C(F)(F)F)CCC1)c1cccc(Cl)c1	2	-1	2	0	i
Cc1ccc(C)c(-n2c(=O)c(C#N)cc3c(=O)n4ccccc4nc32)c1	3	108*	13	90*	i
C=CCSC1=N/C(=C/c2ccsc2)C(=O)N1c1ccccc1	2	-1	-5	0	i
COC(=O)C1CC(=O)N(c2ccc(C)cc2)C1 (stereo not given)	1	1	-5	2	i
O=C(Nc1ccc2nc(-c3cccs3)c(-c3cccs3)nc2c1)N1CCOCC1	41	96*	-2	62*	i
CCOC(=O)c1cc2c(=O)[nH]ccc2nc1C	-1	-2	15	-6	+
CCOC(=O)C1=C(CSc2nc3c(cc2C#N)CN(C)CC3)OC(N)=C(C#N)C1c1ccc(F)cc1 (stereo not given)	36	19*	-3	63*	i
Cc1cc(NC(=O)C(C)Oc2ccc(Cl)cc2Cl)no1 (stereo not given)	.	38*	3	.	.
O=C(NCC(c1ccco1)N1CCN(c2ccccc2)CC1)C(=O)NC1CCCCC1 (stereo not given)	.	6	14	.	i
Nc1cc2sc(-c3ccc(C(=O)O)cc3)nc2cc1Cl	-67	-10	77*	63	i
COC(=O)c1cc(-c2ccc(Br)cc2)c2c(=O)n(C)c(=O)n(C)c2n1	.	-1	-2	.	i
COc1cc2c(cc1O)C(Cc1ccc(O)cc1)[N+](C)([O-])CC2 (stereo not given)	2	?	-1	-1	i
C=CCn1c(=O)c2c(nc(-c3ccc(S(=O)(=O)O)cc3)n2C)n(C)c1=O	.	7	-1	.	+
COC(=O)c1ccccc1NC(=O)NCc1cccnc1	2	-6	-2	-3	+
N#C/C(=C\c1ccc(N2CCOCC2)o1)C(=O)Nc1ccc(O)cc1	-36	?	2	-96	.
CCOC(=O)N1CCN(C(=O)C2CCC(=O)N(CCCN3CCCC3=O)C2)CC1 (stereo not given)	.	-2	1	.	i
CC(Oc1ccc(Cl)cc1Cl)C(=O)NCCCn1ccnc1 (stereo not given)	27	-1	-4	81*	i
Cn1c(/C=C(\C#N)C(N)=S)ccc1-c1ccc(Br)cc1	89*	.	.	92*	.
